Data taken from ChEMBL document CHEMBL1151941, “Inhibition of influenza virus infections by sialylgalactose-binding peptides selected from a phage library” (J Med Chem, 2009).
The source made the active and inactive calls. The rule behind the calls is not given here. Where a SMILES comes first, the peptide text is derived from it. The star is where a group is joined. Stearoyl = CCCCCCCCCCCCCCCCCC(=O)*

Columns and labels:
[1] = Binding affinity to ganglioside GalCer by quartz crystal microbalance method
[2] = Binding affinity to ganglioside 6'GM3 by quartz crystal microbalance method
[3] = Binding affinity to ganglioside GM3 by quartz crystal microbalance method
[4] = Binding affinity to ganglioside GlcCer by quartz crystal microbalance method
Influenza A virus = experiment: Antiviral activity against Influenza A virus (A/Puerto Rico/8/34(H1N1)) infected in MDCK cells after 30 mins by crystal violet-based plaque assay; assay type: functional, organism-based; conditions: A/Puerto Rico/8/1934(H1N1), 0.5 h
Procedure, shortened: (§1)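 MDCK cells in 6-well plates were exposed for 30 min at 37 °C, 5% CO2, to 0.2 mL virus (50-200 pfu) with C18-peptide from PBS stock (2 or 10 mM). After a PBS wash, cells were overlaid with 0.6% agarose/MEM (DEAE-dextran, HEPES, acetyltrypsin, BSA) for 2 days. Living cells were stained and plaques counted. IC50 is the concentration giving 50% inhibition.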

[5] = Critical micellar concentration of the compound; assay type: physicochemical
Procedure, shortened: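 N-stearoyl peptide amide was suspended in PBS containing 1 μM N-phenyl-1-naphthylamine and diluted to 1 nM-0.1 mM. Fluorescence (ex 350, em 450 nm) was read at 25 °C. The cmc is taken at the intersection of two straight lines in the intensity-versus-concentration plot.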

H3N2 subtype = experiment: Antiviral activity against Influenza A virus (A/Aichi/2/1968(H3N2)) infected in MDCK cells after 30 mins by crystal violet-based plaque assay; assay type: functional, organism-based; conditions: 0.5 h; procedure, shortened: as §1
[6] = Binding affinity to ganglioside GM3 at 10 uM
B16 [7] = experiment: Inhibition of binding affinity to ganglioside GM3 in mouse B16 cells at 10 nM by flow cytometry in presence of 1 mM Neu5Ac; assay type: cell-based
Procedure, shortened: (§2)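 B16 cells (2×10^5) were incubated 1 h on ice with phage (10 nM) with or without 1 mM Neu5Ac, Glc or GlcU. They were washed in 1% BSA/PBS, labelled with anti-fd antibody and FITC-conjugated antibody, and analysed by flow cytometry.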

[8] = Ratio of Kd for ganglioside GM3 to Kd for ganglioside GlcCer
B16 [9] = experiment: Inhibition of binding affinity to ganglioside GM3 in mouse B16 cells at 10 nM by flow cytometry in presence of GlcU; assay type: cell-based; procedure, shortened: as §2
B16 [10] = experiment: Binding affinity to ganglioside GM3 in mouse B16 cells at 1 to 10 nM by flow cytometry; assay type: cell-based
Procedure, shortened: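 B16 monolayer cells (2×10^5) were given serially diluted phage (0.5-10 nM) in 1% BSA/PBS for 1 h on ice. After washes, they were labelled with anti-fd antibody and then FITC anti-rabbit IgG (each 0.5 h on ice) and analysed by flow cytometry.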

B16 [11] = experiment: Inhibition of binding affinity to ganglioside GM3 in mouse B16 cells pretreated with neuraminidase at pH 7.4 at 10 nM by flow cytometry; assay type: cell-based
Procedure, shortened: (§3)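 Sialic acid was removed from B16 cells (2×10^5) with 0.05 units Arthrobacter ureafaciens neuraminidase for 90 min at 37 °C, pH 6.5 or 7.4. After three washes, cells took 10 nM phage and were labelled with anti-fd antibody and FITC-conjugated antibody for flow cytometry.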

B16 [12] = experiment: Inhibition of binding affinity to ganglioside GM3 in mouse B16 cells pretreated with neuraminidase at pH 6.5 at 10 nM by flow cytometry; assay type: cell-based; procedure, shortened: as §3
[13] = Selectivity ratio of Kd for ganglioside GalCer to Kd for ganglioside GM3
[14] = Binding affinity to ganglioside GM3 by ELISA relative to wild type fd phage clone
Procedure, shortened: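 GM3 monolayer was transferred from TBS (20 °C, 30 mN m-1) onto a BSA-blocked plastic plate. Phage clones (0.05-5 nM in TBS) were incubated 30 min at 4 °C. Detection used anti-fd antibody, then peroxidase anti-rabbit IgG (each 1 h, 4 °C), with o-phenylenediamine. ΔA was read at 492 nm in triplicate and expressed relative to wild-type fd phage.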

[15] = Ratio of Kd for ganglioside GM3 to Kd for ganglioside 6'GM3
[16] = Ratio of Kd for ganglioside GM3 to Kd for ganglioside GalCer
B16 [17] = experiment: Inhibition of binding affinity to ganglioside GM3 in mouse B16 cells at 10 nM by flow cytometry in presence of Glc; assay type: cell-based; procedure, shortened: as §2

## CC(C)C[C@H](NC(=O)[C@H](CO)NC(=O)[C@H](CC(=O)O)NC(=O)[C@H](Cc1ccccc1)NC(=O)[C@H](C)NC(=O)[C@H](C)NC(=O)[C@H](CCCN)NC(=O)[C@H](C)NC(=O)[C@@H]1CCCN1C(=O)[C@H](CC(=O)O)NC(=O)[C@H](CC(=O)O)NC(=O)CNC(=O)[C@H](CCC(=O)O)NC(=O)[C@H](C)N)C(=O)N[C@@H](CCC(N)=O)C(=O)O
[1]
  Kd: Not Active
[2]
  Kd: Not Active
[3]
  Kd: Not Active
[4]
  Kd: Not Active

## CCCCCCCCCCCCCCCCCC(=O)N[C@@H](C)C(=O)N[C@@H](CCC(=O)O)C(=O)N[C@H](C(=O)N[C@H](C(=O)N[C@@H](CCC(=O)O)C(=O)N[C@@H](CO)C(=O)N[C@@H](CS)C(=O)N[C@@H](CC(C)C)C(=O)N[C@@H](C)C(=O)N[C@@H](CCCCN)C(=O)N1CCC[C@H]1C(=O)N[C@@H](Cc1cnc[nH]1)C(=O)N[C@H](C(=O)N[C@@H](CCC(=O)O)C(=O)N[C@@H](CC(N)=O)C(N)=O)[C@H](C)O)C(C)C)[C@@H](C)O
Influenza A virus
  IC50: 66 µM
[5]
  CMC: 0.8 µM
H3N2 subtype
  IC50: > 100 µM

## CCCCCCCCCCCCCCCCCC(=O)N[C@@H](C)C(=O)N[C@H](C(=O)N[C@@H](C)C(=O)N[C@@H](CO)C(=O)N[C@H](C(=O)N1CCC[C@H]1C(=O)N[C@@H](CCCNC(=N)N)C(=O)N[C@@H](C)C(=O)N[C@@H](CCCNC(=N)N)C(=O)NCC(=O)N[C@@H](CCCCN)C(=O)N[C@@H](Cc1ccc(O)cc1)C(=O)N[C@@H](Cc1c[nH]c2ccccc12)C(=O)N[C@@H](Cc1c[nH]c2ccccc12)C(=O)NCC(N)=O)C(C)C)C(C)C (Stearoyl-AVASVPRARGKYWWG-NH2)
Influenza A virus
  IC50: 44 µM
[5]
  CMC: 0.8 µM
H3N2 subtype
  IC50: 17 µM

## CCCCCCCCCCCCCCCCCC(=O)N[C@@H](CC(=O)O)C(=O)N[C@@H](Cc1ccccc1)C(=O)N[C@@H](CCCNC(=N)N)C(=O)N[C@@H](CCCNC(=N)N)C(=O)N[C@@H](CC(C)C)C(=O)N1CCC[C@H]1C(=O)NCC(=O)N[C@@H](C)C(=O)N[C@@H](Cc1ccccc1)C(=O)N[C@@H](Cc1c[nH]c2ccccc12)C(=O)N[C@@H](CCC(N)=O)C(=O)N[C@@H](CC(C)C)C(=O)N[C@@H](CCCNC(=N)N)C(=O)N[C@@H](CCC(N)=O)C(=O)N1CCC[C@H]1C(N)=O (Stearoyl-DFRRLPGAFWQLRQP-NH2)
Influenza A virus
  IC50: 52 µM
[5]
  CMC: 0.8 µM
H3N2 subtype
  IC50: 19 µM

## CCCCCCCCCCCCCCCCCC(=O)NCC(=O)N[C@@H](C)C(=O)N[C@@H](Cc1c[nH]c2ccccc12)C(=O)N[C@@H](Cc1ccc(O)cc1)C(=O)N[C@@H](CCCCN)C(=O)NCC(=O)N[C@@H](CCCNC(=N)N)C(=O)N[C@@H](C)C(=O)N[C@@H](CCCNC(=N)N)C(=O)N1CCC[C@H]1C(=O)N[C@H](C(=O)N[C@@H](CO)C(=O)N[C@@H](C)C(=O)N[C@H](C(=O)N[C@@H](C)C(N)=O)C(C)C)C(C)C (Stearoyl-GAWYKGRARPVSAVA-NH2)
Influenza A virus
  IC50: 53 µM
[5]
  CMC: 0.8 µM

## CCCCCCCCCCCCCCCCCC(=O)NCC(=O)N[C@@H](Cc1c[nH]c2ccccc12)C(=O)N[C@@H](Cc1c[nH]c2ccccc12)C(=O)N[C@@H](Cc1ccc(O)cc1)C(=O)N[C@@H](CCCCN)C(=O)NCC(=O)N[C@@H](CCCNC(=N)N)C(=O)N[C@@H](C)C(=O)N[C@@H](CCCNC(=N)N)C(=O)N[C@@H](C)C(=O)N[C@H](C(=O)N[C@@H](CO)C(=O)N[C@@H](C)C(=O)N[C@H](C(=O)N[C@@H](C)C(N)=O)C(C)C)C(C)C (Stearoyl-GWWYKGRARAVSAVA-NH2)
Influenza A virus
  IC50: 89 µM
[5]
  CMC: 0.8 µM

## CCCCCCCCCCCCCCCCCC(=O)NCC(=O)N[C@@H](Cc1c[nH]c2ccccc12)C(=O)N[C@@H](Cc1c[nH]c2ccccc12)C(=O)N[C@@H](Cc1ccc(O)cc1)C(=O)N[C@@H](CCCCN)C(=O)NCC(=O)N[C@@H](CCCNC(=N)N)C(=O)N[C@@H](C)C(=O)N[C@@H](CCCNC(=N)N)C(=O)N1CCC[C@H]1C(=O)N[C@H](C(=O)N[C@@H](CO)C(=O)N[C@@H](C)C(=O)N[C@H](C(=O)N[C@@H](C)C(N)=O)C(C)C)C(C)C (Stearoyl-GWWYKGRARPVSAVA-NH2)
Influenza A virus
  IC50: 3.2 µM
[5]
  CMC: 0.8 µM
H3N2 subtype
  IC50: > 10 µM

## CCCCCCCCCCCCCCCCCC(=O)N[C@@H](CCCNC(=N)N)C(=O)N[C@@H](C)C(=O)N[C@H](C(=O)N[C@@H](Cc1c[nH]c2ccccc12)C(=O)N[C@@H](CCCNC(=N)N)C(=O)N[C@@H](Cc1cnc[nH]1)C(=O)N[C@@H](CO)C(=O)N[C@H](C(=O)N[C@@H](C)C(=O)N[C@H](C(=O)N1CCC[C@H]1C(=O)N[C@@H](CO)C(=O)N[C@@H](Cc1cnc[nH]1)C(=O)N[C@@H](CO)C(=O)N[C@H](C(N)=O)C(C)C)[C@@H](C)O)C(C)C)C(C)C (Stearoyl-RAVWRHSVATPSHSV-NH2)
Influenza A virus
  IC50: 6.5 µM
[5]
  CMC: 0.8 µM
H3N2 subtype
  IC50: 68 µM

## H-DFRRLPGAFWQLRQP-OH
[6]
  Activity: 119 ng/cm2

## H-GWWYKGRARPVSAVA-NH2
Influenza A virus
  IC50: > 500 µM

## H-GWWYKGRARPVSAVA-OH
[1]; read-out: Kd
  Kd: 9.8 µM
B16 [7]
  inhibition: 61%
[8]
  Ratio: < 0.02
B16 [9]
  inhibition: 46%
B16 [10]
  Activity: Active
[2]; read-out: Kd
  Kd: 1.5 µM
B16 [11]
  inhibition: inactive
[6]
  Activity: 39 ng/cm2
B16 [12]
  inhibition: Active
[13]
  Ratio: 6.5
[3]; read-out: Kd
  Kd: 1.5 µM
[14]
  fold change (FC): 2.1
[15]
  Ratio: 1
[16]
  Ratio: 0.15
B16 [17]
  inhibition: inactive
[4]; read-out: Kd
  Kd: > 70 µM

## H-GWYSSRHYVRSLNGL-OH
[14]
  fold change (FC): 1.4

## H-LSWPLHAGRGFRWVS-OH
[14]
  fold change (FC): 0.9

## H-LWRPVLFHSAVRALG-OH
[14]
  fold change (FC): 1.7

## H-QQLVYNWWAVSSARR-OH
[14]
  fold change (FC): 1.1

## H-RAVWRHSVATPSHSV-NH2
Influenza A virus
  IC50: > 500 µM

## H-RAVWRHSVATPSHSV-OH
[1]; read-out: Kd
  Kd: > 70 µM
[8]
  Ratio: < 0.006
[2]; read-out: Kd
  Kd: 2 µM
[3]; read-out: Kd
  Kd: 0.41 µM
[14]
  fold change (FC): 1.5
[15]
  Ratio: 0.2
[16]
  Ratio: < 0.006
[4]; read-out: Kd
  Kd: > 70 µM

## H-WRGVYFGDRWLGSQP-OH
[14]
  fold change (FC): 1.6
